# Measurements as given in publication PMC9064899 (The FEBS journal, 2021).
# Positions count from the first letter of the chain named. “And” between values parts separate entries of the source, which are not always exact repeats. Equal entries are not always repeated.
# Tests used:
# Test in all cases: Cell-based UBIAD1 functional assay
# UBIAD1 L67Q = target: T1, UBIAD1 L67Q (Homo sapiens, UniProt Q9Y5Z9, L67Q)
# T1 sequence (Q9Y5Z9 1-338 L67Q): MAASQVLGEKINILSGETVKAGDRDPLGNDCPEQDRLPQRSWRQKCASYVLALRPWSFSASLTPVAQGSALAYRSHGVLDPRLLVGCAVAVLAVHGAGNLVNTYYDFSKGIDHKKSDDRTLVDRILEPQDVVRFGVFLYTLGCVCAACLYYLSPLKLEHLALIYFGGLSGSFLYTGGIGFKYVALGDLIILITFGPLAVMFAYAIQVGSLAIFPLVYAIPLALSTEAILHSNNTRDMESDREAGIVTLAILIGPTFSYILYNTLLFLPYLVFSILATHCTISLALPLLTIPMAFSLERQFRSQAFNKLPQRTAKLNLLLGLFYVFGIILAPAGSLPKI
# Summary of the method: (§1)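 Wild-type or mutant human UBIAD1 in pCI-neo was transiently transfected into Ubiad1-knockout FIXgla-PC/HEK293 cells (DMEM/F12, 10% FBS). […] After 24 h, carboxylated FIXgla-PC in the medium was measured by ELISA. Activity was normalized to wild type (100%), and EC50 came from a curve fit. Mean ± SD, n=3 independent experiments.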
# UBIAD1 D112G = target: T2, UBIAD1 D112G (Homo sapiens, UniProt Q9Y5Z9, D112G)
# T2 sequence (Q9Y5Z9 1-338 D112G): T1 sequence (Q9Y5Z9 1-338 L67Q) with Q67L, D112G
# Summary of the method: as §1
# UBIAD1 G177R = target: T3, UBIAD1 G177R (Homo sapiens, UniProt Q9Y5Z9, G177R)
# T3 sequence (Q9Y5Z9 1-338 G177R): T1 sequence (Q9Y5Z9 1-338 L67Q) with Q67L, G177R
# Summary of the method: as §1
# UBIAD1 G186R = target: T4, UBIAD1 G186R (Homo sapiens, UniProt Q9Y5Z9, G186R)
# T4 sequence (Q9Y5Z9 1-338 G186R): T1 sequence (Q9Y5Z9 1-338 L67Q) with Q67L, G186R
# Summary of the method: as §1
# UBIAD1 D236A = target: T5, UBIAD1 D236A (Homo sapiens, UniProt Q9Y5Z9, D236A)
# T5 sequence (Q9Y5Z9 1-338 D236A): T1 sequence (Q9Y5Z9 1-338 L67Q) with Q67L, D236A
# Summary of the method: as §1
# UBIAD1 D236E = target: T6, UBIAD1 D236E (Homo sapiens, UniProt Q9Y5Z9, D236E)
# T6 sequence (Q9Y5Z9 1-338 D236E): T1 sequence (Q9Y5Z9 1-338 L67Q) with Q67L, D236E
# Summary of the method: as §1
# UBIAD1 D240A = target: T7, UBIAD1 D240A (Homo sapiens, UniProt Q9Y5Z9, D240A)
# T7 sequence (Q9Y5Z9 1-338 D240A): T1 sequence (Q9Y5Z9 1-338 L67Q) with Q67L, D240A
# Summary of the method: as §1
compound,measurement,setting,value
"CC1=CC(=O)c2ccccc2C1=O [vitamin K3, menadione]",EC50,UBIAD1 L67Q,3.8 ± 0.8 nM
same,Vitamin K-dependent carboxylation Activity ± SD,"UBIAD1 L67Q; L67Q, 1 μM vitamin K3",40.7 ± 2%
same,EC50,UBIAD1 D112G,5.1 ± 0.8 nM
same,Vitamin K-dependent carboxylation Activity ± SD,"UBIAD1 D112G; D112G, 1 μM vitamin K3",104.8 ± 3%
same,EC50,UBIAD1 G177R,3 ± 0.3 nM
same,Vitamin K-dependent carboxylation Activity ± SD,"UBIAD1 G177R; G177R, 1 μM vitamin K3",119.8 ± 1.2%
same,increase of EC50 value of vitamin K3 vs wild-type,UBIAD1 G186R; G186R vs WT,60 fold
same,Vitamin K-dependent carboxylation Activity ± SD,"UBIAD1 G186R; G186R, 1 μM vitamin K3",57.1 ± 1.1%
same,EC50,UBIAD1 D236A,90 ± 17.6 nM
same,Vitamin K-dependent carboxylation Activity ± SD,"UBIAD1 D236A; D236A, 1 μM vitamin K3",32% and 32.5 ± 0.9%
same,EC50,UBIAD1 D236E,22.6 ± 2.2 nM
same,EC50 value of vitamin K3 lower than that of D236A,UBIAD1 D236E; D236E vs D236A,4 fold
same,increase of EC50 value of vitamin K3 vs wild-type,UBIAD1 D236E; D236E vs WT,6 fold
same,Vitamin K-dependent carboxylation Activity ± SD,"UBIAD1 D236E; D236E, 1 μM vitamin K3",107.1 ± 4.9%
same,EC50,UBIAD1 D240A,64 ± 10.5 nM
same,Vitamin K-dependent carboxylation Activity ± SD,"UBIAD1 D240A; D240A, 1 μM vitamin K3",85.6 ± 1.4%
